These results are taken from ChEMBL document CHEMBL4311932, “Novel zafirlukast derivatives exhibit selective antibacterial activity against Porphyromonas gingivalis” (Medchemcomm, 2019).

In series [1] the test system is Porphyromonas gingivalis. Kind of series: Antibacterial activity against Porphyromonas gingivalis 381 assessed as bacterial growth inhibition at 1 uM measured after 2 hrs in anaerobic condition by WST1 assay relative to control. Type of series: functional. Particulars: Porphyromonas gingivalis, 381, 2 h; read-out: GI. The procedure, abridged:
(§1)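 P. gingivalis 381 was grown anaerobically in BHI with 5 µg/mL hemin and 1 µg/mL menadione to log phase (3-4 h). Cultures at 10^6/well in 90 µL broth were exposed for 2 h, then given WST-1 for another 2 h. A450 was read with a 600 nm reference. % growth inhibition was taken against medium-only control, using DMSO vehicle and tetracycline 1 µg/mL as comparators.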
A general note: Formazan colour is commonly taken as a measure of viable cells.

The subject of another series is Streptococcus sanguinis. Kind of series: Antibacterial activity against Streptococcus sanguinis ATCC 10556 assessed as bacterial growth inhibition at 1 to 100 uM after 2 hrs in aerobic condition by WST1 assay relative to control. Type of series: functional. The procedure, abridged: (§2)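 Log-phase cultures (3-4 h in BHI broth after overnight growth) were plated at 10^6 bacteria/well in 90 µL and treated for 2 h. WST-1 was then added for a further 2 h incubation, aerobic for S. sanguinis and anaerobic for the others, at 37 °C. A450 was read against a 600 nm reference. % inhibition = 100 × [OD(medium control) − OD(treated)]/OD(control). Compounds were dissolved in DMSO.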

Series [2] relates to Porphyromonas gingivalis. Briefly: Antibacterial activity against Porphyromonas gingivalis 381 assessed as bacterial growth inhibition at 100 uM measured after 2 hrs in anaerobic condition by WST1 assay relative to control. Type of series: functional. Particulars: Porphyromonas gingivalis, 381, 2 h; read-out: GI. The procedure, abridged:
as §1

The next series concerns Fusobacterium nucleatum. Briefly: Antibacterial activity against Fusobacterium nucleatum ATCC 25586 assessed as bacterial growth inhibition at 1 to 100 uM after 2 hrs in anaerobic condition by WST1 assay relative to control. The format is functional. The procedure, abridged:
as §2

A further series has as its system Actinomyces naeslundii. Kind of series: Antibacterial activity against Actinomyces naeslundii ATCC 49340 assessed as bacterial growth inhibition at 1 to 100 uM after 2 hrs in anaerobic condition by WST1 assay. Type of series: functional, organism-based. The procedure, abridged: as §2
Series [3] can be described thus: Induction of apoptosis in hTERT-immortalized human OKF6 cells assessed as viable cells at 1 to 10 uM after 24 hrs by AnnexinV-FITC/propidium iodide staining based flow cytometry analysis relative to control. To be noted: read-out: Activity. The procedure, abridged:
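After 24 h treatment of OKF6/hTERT cells, adherent cells (trypsinized) were pooled with cells recovered from supernatants and washed in PBS. They were stained with FITC-Annexin V plus propidium iodide for 15 min at room temperature. At least 10,000 events were acquired per sample (excitation 488 nm, emission 530 nm), with viable, apoptotic and necrotic fractions reported against DMSO.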
For orientation: Flow cytometry measures light scatter and fluorescence of single cells or particles in a stream.

A short description of series [4]: Cytotoxicity against hTERT-immortalized human OKF6 cells assessed as reduction in cell viability after 24 hrs by tryphan blue staining based assay. To be noted: OKF6, 24 h. The procedure, abridged:
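OKF6/hTERT cells at 10^5/well in Ker-SFM were exposed for 24 h to 0, 1, 2.5, 5, 10, 15, 20, 25, 50 and 100 µM in DMSO. Viability was counted by trypan blue exclusion on an automated counter, in triplicate. IC50 was derived from a fitted concentration-response curve.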

The nature of series [5]: Cytotoxicity against hTERT-immortalized human OKF6 cells assessed as cell viability at 1 uM after 24 hrs by tryphan blue staining based assay relative to control. Particulars: read-out: Activity. The procedure, abridged: (§3)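 OKF6/hTERT keratinocytes were grown in Ker-SFM with 25 µg/mL bovine pituitary extract and 0.2 ng/mL EGF at 37 °C, 5% CO2. Cells were seeded overnight at 10^5/well and exposed for 24 h to 1 or 10 µM in DMSO. Cells were then trypsinized, washed, mixed 1:1 with trypan blue and counted automatically for % live/dead. Two independent experiments were run in duplicate.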

The test system of series [6] is Aggregatibacter actinomycetemcomitans. Kind of series: Antibacterial activity against Aggregatibacter actinomycetemcomitans JP2 assessed as bacterial growth inhibition at 1 to 100 uM after 2 hrs in anaerobic condition by WST1 assay. Type of series: functional, organism-based. The procedure, abridged: as §2
Series [7] is described as follows: Cytotoxicity against hTERT-immortalized human OKF6 cells assessed as cell death at 1 to 10 uM after 24 hrs by tryphan blue staining based assay. The procedure, abridged:
as §3

The test system of another series is Veillonella parvula. Kind of series: Antibacterial activity against Veillonella parvula ATCC 10790 assessed as bacterial growth inhibition at 1 to 100 uM after 2 hrs in anaerobic condition by WST1 assay. The format is functional, organism-based. The procedure, abridged: as §2
The test system of series [8] is Porphyromonas gingivalis. Briefly: Antibacterial activity against Porphyromonas gingivalis 381 assessed as bacterial growth inhibition at 10 uM measured after 2 hrs in anaerobic condition by WST1 assay relative to control. Type of series: functional. Particulars: Porphyromonas gingivalis, 381, 2 h; read-out: GI. The procedure, abridged:
as §1

In series [9] the test system is Porphyromonas gingivalis. Briefly: Antibacterial activity against Porphyromonas gingivalis 381 assessed as bacterial growth inhibition at 25 to 50 uM measured after 2 hrs in anaerobic condition by WST1 assay. Type of series: functional, organism-based.
Series [10] has as its system Porphyromonas gingivalis. Briefly: Bactericidal activity against Porphyromonas gingivalis 381 at 25 to 50 uM treated for 24 hrs and measured after 7 days incubation in anaerobic condition […]. The format is functional, organism-based. The procedure, abridged: (§4)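 Viable-count assay on P. gingivalis 381 (10^6/well) grown anaerobically. Cultures were exposed for 24 h to agents dissolved in DMSO. 50 µL of 1:400 dilutions were spread on blood agar, and CFU/mL was counted after 7 days anaerobic incubation. Controls were medium or DMSO (negative) and tetracycline 2.25 µM (positive).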

Series [11] deals with Porphyromonas gingivalis. Kind of series: Antibacterial activity against Porphyromonas gingivalis 381 assessed as bacterial growth inhibition at 2.25 uM measured after 2 hrs in anaerobic condition by WST1 assay. Type of series: functional, organism-based.
In series [12] the test system is Porphyromonas gingivalis. Briefly: Bactericidal activity against Porphyromonas gingivalis 381 at 10 uM treated for 24 hrs and measured after 7 days incubation in anaerobic condition by CFU counting relative to control. Particulars: read-out: GI.
For series [13], the system named is Porphyromonas gingivalis. Briefly: Bactericidal activity against Porphyromonas gingivalis 381 at 100 uM treated for 24 hrs and measured after 7 days incubation in anaerobic condition […]. Type of series: functional, organism-based. The procedure, abridged:
as §4

Series [14] relates to Porphyromonas gingivalis. Kind of series: Bactericidal activity against Porphyromonas gingivalis 381 at 1 uM treated for 24 hrs and measured after 7 days incubation in anaerobic condition by WST1 assay relative to control. Particulars: in the assay text read “by CFU counting” for “by WST1 assay”, read-out: GI. The format is functional. The procedure, abridged:
as §4

Calls of active or inactive are those of the source. The rule behind the calls is not given here.

Regarding `COc1ccc(Cc2cn(C)c3ccccc23)cc1C(=O)NS(=O)(=O)c1ccccc1C`, the inhibition of growth at 1 µM in the series with Porphyromonas gingivalis [1] was 15 to 40%. In addition, the “inhibition (INH)” value in the series on Streptococcus sanguinis and in the series on Fusobacterium nucleatum was 20% each time. For the same compound, the inhibition of growth at 100 µM with Porphyromonas gingivalis [2] stood at 100%. The “growth inhibition (GI)” value in the series on Actinomyces naeslundii is “inactive”. Moreover, the viability at 24 h, up to 10 µM in [3] was 50 to 70%. In addition, the half-inhibitory concentration (IC50) (usually the concentration needed to halve the response being measured) in [4] is 16 µM. Further, in [5], the viability at 24 h, 1 µM fell in the range of 70 to 90%. In addition, the inhibition entry (in [6]; with Veillonella parvula) was “inactive” throughout. Moreover, the Activity entry in [7] was “Toxic”. The inhibition of growth at 10 µM in the series on Porphyromonas gingivalis [8] lay within 90 to 100%.
As to `COc1cc(C(=O)NS(=O)(=O)c2ccccc2C)ccc1Cc1cn(C)c2ccc(NC(=O)OC3CCCC3)cc12`, in the series on Porphyromonas gingivalis [9], the “growth inhibition (GI)” value is “Active”. Also, in the series with Porphyromonas gingivalis [10], the result was Active.
Consider `COc1cc(C(=O)NS(=O)(=O)c2ccccc2C)ccc1Cc1cn(C)c2ccccc12`, for which the inhibition of growth at 100 µM in the series with Porphyromonas gingivalis [2] was found to be 60%.
With `CN(C)[C@@H]1C(O)=C(C(N)=O)C(=O)[C@@]2(O)C(O)=C3C(=O)c4c(O)cccc4[C@@](C)(O)[C@H]3C[C@@H]12`, the “growth inhibition (GI)” value in the series with Porphyromonas gingivalis [11] was “Active”.
In the case of `COc1ccc(Cc2c[nH]c3ccccc23)cc1C(=O)NS(=O)(=O)c1ccccc1C`, in the series on Porphyromonas gingivalis [2], the inhibition of growth at 100 µM was found to be 100%. The inhibition of growth at 10 µM in the series on Porphyromonas gingivalis [8] was 80%.
On to `COc1ccc(Cc2cn(C)c3ccc([N+](=O)[O-])cc23)cc1C(=O)NS(=O)(=O)c1ccccc1`, for which the figures for the inhibition of growth at 1 µM in the series with Porphyromonas gingivalis [1] and in the series with Porphyromonas gingivalis [14] were 15 to 40% and 60%, respectively. Besides, the “inhibition (INH)” value in the series with Streptococcus sanguinis and with Fusobacterium nucleatum was 20% each time. In the series with Porphyromonas gingivalis [2], the inhibition of growth at 100 µM was 100%. Besides, the “growth inhibition (GI)” value with Actinomyces naeslundii is “inactive”. Besides, the viability at 24 h, up to 10 µM in series [3] lay in the range of 50 to 70%. Besides, the IC50 in [4] was 54 µM. In addition, in series [5], the viability at 24 h, 1 µM is 70 to 90%. Further, the inhibition of growth at 10 µM in the series with Porphyromonas gingivalis [12] is 100%; in the series with Porphyromonas gingivalis [8] it was 90 to 100%. For the same compound, the inhibition entry (in series [6]; in the series with Veillonella parvula) was “inactive” each time. Besides, the outcome in the series with Porphyromonas gingivalis [13] was Active. For the same compound, in [7], the Activity entry is recorded as “Non-Toxic”.
Regarding `COc1ccc(Cc2cn(C)c3ccccc23)cc1C(=O)NS(=O)(=O)c1ccccc1`, the inhibition of growth at 100 µM with Porphyromonas gingivalis [2] was 100%. Moreover, in the series on Porphyromonas gingivalis [8], the inhibition of growth at 10 µM fell in the range of 90 to 100%.
Consider `Cn1cc(Cc2ccc(C(=O)NS(=O)(=O)c3ccccc3)cc2)c2ccccc21`, for which the inhibition of growth at 100 µM in the series on Porphyromonas gingivalis [2] was 100%. In the series with Porphyromonas gingivalis [8], the inhibition of growth at 10 µM fell in the range of 90 to 100%.
On to `O=C(NS(=O)(=O)c1ccccc1)c1ccc(Cc2c[nH]c3ccccc23)cc1`, for which the inhibition of growth at 100 µM with Porphyromonas gingivalis [2] worked out at 100%. Besides, in the series with Porphyromonas gingivalis [8], the inhibition of growth at 10 µM stood at 40%.
The like results for `COc1ccc(Cc2c[nH]c3ccccc23)cc1C(=O)NS(=O)(=O)c1ccccc1` were, in that order, 100% and 40%.
For `COc1ccc(Cc2cn(C)c3ccc([N+](=O)[O-])cc23)cc1C(=O)NS(=O)(=O)c1ccccc1C`, in the series with Porphyromonas gingivalis [1], the inhibition of growth at 1 µM is 15 to 40%. Moreover, the “inhibition (INH)” value with Streptococcus sanguinis and in the series on Fusobacterium nucleatum was 20% each time. The inhibition of growth at 100 µM in the series on Porphyromonas gingivalis [2] was determined as 100%. Moreover, the inhibition entry (with Actinomyces naeslundii; in series [6]; in the series with Veillonella parvula) was “inactive” throughout. In addition, the viability at 24 h, up to 10 µM in series [3] lay in the range of 50 to 70%. Moreover, the IC50 in series [4] came to 230 µM. The viability at 24 h, 1 µM in series [5] was in the range of 70 to 90%. Also, the outcome in the series with Porphyromonas gingivalis [13] was Active. In series [7], the Activity result is “Toxic”. For the same compound, the inhibition of growth at 10 µM in the series with Porphyromonas gingivalis [8] was in the range of 90 to 100%.
As to `COc1cc(C(=O)NS(=O)(=O)c2ccccc2)ccc1Cc1cn(C)c2ccccc12`, in the series on Porphyromonas gingivalis [2], the inhibition of growth at 100 µM was 60%.
Regarding `Cc1ccccc1S(=O)(=O)NC(=O)c1ccc(Cc2c[nH]c3ccccc23)cc1`, the inhibition of growth at 100 µM with Porphyromonas gingivalis [2] turned out to be 100%. Also, the inhibition of growth at 10 µM with Porphyromonas gingivalis [8] stood at 90%.
